“And” between values parts separate entries of the source, which are not always exact repeats. Equal entries are not always repeated.
How the values were obtained:
HOP-92 = experiment: Antitumor activity against human HOP92 cells; type: functional
How it was run: (§1)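 Run by the NCI in its in vitro disease-oriented screen of about 60 human tumour cell lines. For each line it reports pGI50 (50% net growth inhibition), pTGI (total growth inhibition) and pLC50 (50% net cell death), each as –log molar concentration. Where an effect was not reached within the tested range, the highest tested concentration was used.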

NCI-H23 = experiment: Antitumor activity against human NCI-H23 cells; type: functional; how it was run: as §1
[1] = Antitumor activity against human NCI-H322 cells; type: functional; how it was run: as §1
NCI-H522 = experiment: Antitumor activity against human NCI-H522 cells; type: functional; how it was run: as §1
COLO 205 = experiment: Antitumor activity against human COLO205 cells; type: functional; how it was run: as §1
HCT-15 = experiment: Antitumor activity against human HCT15 cells; type: functional; how it was run: as §1
HT-29 = experiment: Antitumor activity against human HT29 cells; type: functional; how it was run: as §1
SW-620 = experiment: Antitumor activity against human SW620 cells; type: functional
How it was run: (§2)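 NCI 60-cell-line screen. Parameters were GI50 (50% net growth inhibition), TGI and LC50, each reported as –log molar concentration. Where an effect was not reached within the tested range, the highest tested concentration was used in the calculation.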

SF-268 [2] = experiment: Antitumor activity against human SF268 cells; type: functional; how it was run: as §1
SF-295 = experiment: Antitumor activity against human SF295 cells; type: functional; how it was run: as §1
U-251 = experiment: Antitumor activity against human U251 cells; type: functional; how it was run: as §2
Malme-3M = experiment: Antitumor activity against human MALME3M cells; type: functional; how it was run: as §1
M14 = experiment: Antitumor activity against human M14 cells; type: functional; how it was run: as §1
SK-MEL-2 = experiment: Antitumor activity against human SKMEL2 cells; type: functional; how it was run: as §1
SK-MEL-28 = experiment: Antitumor activity against human SKMEL28 cells; type: functional; how it was run: as §1
UACC-62 = experiment: Antitumor activity against human UACC62 cells; type: functional; how it was run: as §2
OVCAR-3 = experiment: Antitumor activity against human OVCAR-3 cells; type: functional; how it was run: as §1
OVCAR-8 = experiment: Antitumor activity against human OVCAR8 cells; type: functional; how it was run: as §1
SK-OV-3 = experiment: Antitumor activity against human SKOV3 cells; type: functional; how it was run: as §1
A498 = experiment: Antitumor activity against human A498 cells; type: functional; how it was run: as §1
ACHN = experiment: Antitumor activity against human ACHN cells; type: functional; how it was run: as §1
CAKI-1 = experiment: Antitumor activity against human CAKI1 cells; type: functional; how it was run: as §1
RXF 393 = experiment: Antitumor activity against human RXF393 cells; type: functional; how it was run: as §1
Tubulin (Sus scrofa) = Tubulin (Sus scrofa) (UniProt P02554+P02550); experiment: Inhibition of pig brain tubulin polymerization
NCI-H460 = experiment: Cell viability against human NCI-H460 cells at 10 uM; type: functional
SF-268 [3] = experiment: Cell viability against human SF268 cells at 10 uM; type: functional
RPMI-8226 = experiment: Antitumor activity against human RPMI8226 cells; type: functional; how it was run: as §1
MOLT-4 = experiment: Antitumor activity against human MOLT4 cells; type: functional; how it was run: as §1
HOP-62 = experiment: Antitumor activity against human HOP62 cells; type: functional; how it was run: as §1
SN12C = experiment: Antitumor activity against human SN12C cells; type: functional; how it was run: as §1
TK-10 = experiment: Antitumor activity against human TK10 cells; type: functional; how it was run: as §2
PC-3 = experiment: Antitumor activity against human PC3 cells; type: functional; how it was run: as §1
DU-145 = experiment: Antitumor activity against human DU145 cells; type: functional; how it was run: as §1
NCI/ADR-RES = experiment: Antitumor activity against human NCI/ADR-RES cells; type: functional; how it was run: as §1
Hs-578T = experiment: Antitumor activity against human HS578T cells; type: functional; how it was run: as §1
MDA-MB-435 = experiment: Antitumor activity against human MDA-MB-435 cells; type: functional; how it was run: as §1
T47D = experiment: Antitumor activity against human T47D cells; type: functional; how it was run: as §2
MCF7 [4] = experiment: Growth inhibition of human MCF7 cells after 72 hrs by MTT assay; type: functional; conditions: MCF7, 72 h
How it was run: (§3)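 Growth inhibition by MTT after 72 h incubation. Resistant sublines: LoVoDoxo and MCF-7 MDR were kept in 0.1 µg/mL doxorubicin; CEMVbl-100 was selected against vinblastine. GI50 given as mean ± SEM of three independent experiments. Resistance index is resistant-line GI50 over parental GI50.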

MCF7 [5] = experiment: Growth inhibition of human multidrug-resistant MCF7 cells after 72 hrs by MTT assay; type: functional; conditions: MCF7, 72 h; how it was run: as §3
MCF7 [6] = experiment: Resistance index, Ratio of GI50 for human multidrug-resistant MCF7 cells to GI50 for human MCF7 cells; type: functional; how it was run: as §3
CCRF-CEM = experiment: Growth inhibition of human CEM cells after 72 hrs by MTT assay; type: functional; how it was run: as §3
[7] = read-out: Log LC50 (the source's name) (converted)

Tubulin (Sus scrofa), sequence (P02550 whole entry, looked up): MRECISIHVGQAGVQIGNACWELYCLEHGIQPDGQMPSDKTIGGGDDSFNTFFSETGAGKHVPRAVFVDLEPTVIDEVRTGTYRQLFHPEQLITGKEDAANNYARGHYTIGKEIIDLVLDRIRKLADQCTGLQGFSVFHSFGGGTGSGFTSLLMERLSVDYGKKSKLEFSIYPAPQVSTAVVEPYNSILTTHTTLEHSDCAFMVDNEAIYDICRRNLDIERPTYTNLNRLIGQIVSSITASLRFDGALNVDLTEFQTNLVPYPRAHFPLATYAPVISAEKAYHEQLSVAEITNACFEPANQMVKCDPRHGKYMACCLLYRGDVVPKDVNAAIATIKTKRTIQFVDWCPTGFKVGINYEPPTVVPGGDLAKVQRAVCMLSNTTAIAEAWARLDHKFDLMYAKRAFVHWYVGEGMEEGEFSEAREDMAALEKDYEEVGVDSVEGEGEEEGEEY
Tubulin (Sus scrofa), sequence (P02554 whole entry, looked up): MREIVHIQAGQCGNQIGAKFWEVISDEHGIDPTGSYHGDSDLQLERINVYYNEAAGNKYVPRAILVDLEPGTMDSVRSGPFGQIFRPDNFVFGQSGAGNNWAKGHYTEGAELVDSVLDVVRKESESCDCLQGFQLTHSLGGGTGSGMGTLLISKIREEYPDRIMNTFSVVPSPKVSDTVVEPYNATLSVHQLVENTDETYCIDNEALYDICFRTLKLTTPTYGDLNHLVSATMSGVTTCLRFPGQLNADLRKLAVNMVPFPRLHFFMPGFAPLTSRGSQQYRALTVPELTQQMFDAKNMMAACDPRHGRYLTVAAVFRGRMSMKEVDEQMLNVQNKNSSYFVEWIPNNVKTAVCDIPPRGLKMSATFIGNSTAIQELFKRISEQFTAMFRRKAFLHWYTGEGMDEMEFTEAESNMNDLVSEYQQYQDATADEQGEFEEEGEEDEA

For `Cc1cc2[nH]c(=O)c3c4ccccc4cn3c2cc1C`, the GI50 (HOP-92) was 15.5 µM, the LC50 (HOP-92) was 58.9 µM and the TGI (HOP-92; read-out: pTGI (converted)) was 30.2 µM. The GI50 (NCI-H23) was 14.8 µM, the LC50 (50% net cell kill) (NCI-H23) was 69.2 µM and the TGI (NCI-H23; read-out: pTGI (converted)) was 32.4 µM. It also gave a GI50 [1] of 16.6 µM, an LC50 (50% net cell death) [1] of 55 µM and a TGI ([1]; read-out: pTGI (converted)) of 30.2 µM. For the same compound, the GI50 (NCI-H522) was 14.5 µM, the CC50 (NCI-H522; [7]) was 66.1 µM and the TGI (NCI-H522; read-out: pTGI (converted)) was 30.9 µM. The GI50 (COLO 205) was 15.1 µM, the LC50 (COLO 205) was over 100 µM and the TGI (COLO 205; read-out: pTGI (converted)) was over 100 µM. For the same compound, the GI50 (HCT-15) was 6.17 µM, the CC50 (HCT-15; [7]) was 61.7 µM and the TGI (HCT-15; read-out: pTGI (converted)) was 21.9 µM. The GI50 (HT-29) was 6.03 µM, the LC50 (HT-29) was over 100 µM and the TGI (HT-29; read-out: pTGI (converted)) was over 100 µM. It also gave a GI50 (SW-620) of 3.8 µM, a CC50 (SW-620; [7]) of over 100 µM and a TGI (SW-620; read-out: pTGI (converted)) of 33.1 µM. For the same compound, the GI50 (SF-268 [2]) was 15.5 µM, the CC50 (SF-268 [2]; [7]) was 69.2 µM and the TGI (SF-268 [2]; read-out: pTGI (converted)) was 32.4 µM. For the same compound, the GI50 (SF-295) was 12.3 µM, the CC50 (SF-295; [7]) was 66.1 µM and the TGI (SF-295; read-out: pTGI (converted)) was 28.2 µM. For the same compound, the GI50 (U-251) was 4.07 µM, the CC50 (U-251; [7]) was 47.9 µM and the TGI (U-251; read-out: pTGI (converted)) was 14.1 µM. The GI50 (Malme-3M) was 22.4 µM, the CC50 (Malme-3M; [7]) was 63.1 µM and the TGI (Malme-3M; read-out: pTGI (converted)) was 37.2 µM. It also gave a GI50 (M14) of 13.5 µM, a CC50 (M14; [7]) of 52.5 µM and a TGI (M14; read-out: pTGI (converted)) of 26.9 µM. For the same compound, the GI50 (SK-MEL-2) was 18.2 µM, the LC50 (SK-MEL-2) was 66.1 µM and the TGI (SK-MEL-2; read-out: pTGI (converted)) was 34.7 µM. It also gave a GI50 (SK-MEL-28) of 14.8 µM, a CC50 (SK-MEL-28; [7]) of 83.2 µM and a TGI (SK-MEL-28; read-out: pTGI (converted)) of 35.5 µM. For the same compound, the GI50 (UACC-62) was 16.6 µM, the LC50 (UACC-62) was 60.3 µM and the TGI (UACC-62; read-out: pTGI (converted)) was 31.6 µM. For the same compound, the GI50 (OVCAR-3) was 13.8 µM, the LC50 (50% net cell death) (OVCAR-3) was 57.5 µM and the TGI (OVCAR-3; read-out: pTGI (converted)) was 28.2 µM. The GI50 (OVCAR-8) was 7.08 µM, the LC50 (50% net cell death) (OVCAR-8) was 81.3 µM and the TGI (OVCAR-8; read-out: pTGI (converted)) was 25.7 µM. It also gave a GI50 (SK-OV-3) of 18.2 µM, an LC50 (50% net cell kill) (SK-OV-3) of 64.6 µM and a TGI (SK-OV-3; read-out: pTGI (converted)) of 34.7 µM. The GI50 (A498) was 21.4 µM, the CC50 (A498; [7]) was 72.4 µM and the TGI (A498; read-out: pTGI (converted)) was 39.8 µM. The GI50 (ACHN) was 10.2 µM, the LC50 (50% net cell kill) (ACHN) was 53.7 µM and the TGI (ACHN; read-out: pTGI (converted)) was 23.4 µM. For the same compound, the GI50 (CAKI-1) was 5.37 µM, the LC50 (CAKI-1) was 49 µM and the TGI (CAKI-1; read-out: pTGI (converted)) was 17.8 µM. The GI50 (RXF 393) was 12 µM, the CC50 (RXF 393; [7]) was 63.1 µM and the TGI (RXF 393; read-out: pTGI (converted)) was 27.5 µM. The Activity (Tubulin (Sus scrofa)) was over 10 µM, the Activity (NCI-H460) was 0% and the Activity (SF-268 [3]) was 0%. It also gave a GI50 (RPMI-8226) of 6.76 µM, a CC50 (RPMI-8226; [7]) of over 100 µM and a TGI (RPMI-8226; read-out: pTGI (converted)) of 29.5 µM. For the same compound, the GI50 (MOLT-4) was 5.62 µM, the LC50 (MOLT-4) was 70.8 µM and the TGI (MOLT-4; read-out: pTGI (converted)) was 19.5 µM. For the same compound, the GI50 (HOP-62) was 2690 nM, the LC50 (50% net cell death) (HOP-62) was 28.8 µM and the TGI (HOP-62; read-out: pTGI (converted)) was 8.13 µM. The GI50 (SN12C) was 6.03 µM, the LC50 (SN12C) was 56.2 µM and the TGI (SN12C; read-out: pTGI (converted)) was 20.4 µM. The GI50 (TK-10) was 20 µM, the CC50 (TK-10; [7]) was 58.9 µM and the TGI (TK-10; read-out: pTGI (converted)) was 33.9 µM. The GI50 (PC-3) was 12 µM, the LC50 (50% net cell death) (PC-3) was 53.7 µM and the TGI (PC-3; read-out: pTGI (converted)) was 25.7 µM. For the same compound, the GI50 (DU-145) was 13.8 µM and 30.2 µM, the CC50 (DU-145; Homo sapiens, DU-145, read-out: Log LC50 (the source's name) (converted)) was 64.6 µM and the GI50 (NCI/ADR-RES) was 13.5 µM. For the same compound, the LC50 (NCI/ADR-RES) was 74.1 µM, the TGI (NCI/ADR-RES; read-out: pTGI (converted)) was 31.6 µM and the GI50 (Hs-578T) was 25.1 µM. It also gave a CC50 (Hs-578T; [7]) of over 100 µM, a TGI (Hs-578T; read-out: pTGI (converted)) of 60.3 µM and a GI50 (MDA-MB-435) of 6.03 µM. For the same compound, the LC50 (50% net cell death) (MDA-MB-435) was 50.1 µM, the TGI (MDA-MB-435; read-out: pTGI (converted)) was 20 µM and the GI50 (T47D) was 15.5 µM. The LC50 (T47D) was over 100 µM, the TGI (T47D; read-out: pTGI (converted)) was 50.1 µM and the GI50 (MCF7 [4]) was 5.1 µM. The GI50 (MCF7 [5]) was 9.2 µM, the RatioGI50 (MCF7 [6]) was 1.8 and the GI50 (CCRF-CEM) was 15.5 µM.
